The results in this text go back to ChEMBL document CHEMBL3870337, “Development of a triazole class of highly potent Porcn inhibitors” (Bioorg Med Chem Lett, 2016).

A word on the half-life: it is the time in which the quantity being followed falls by half. A word on the EC50: it is the midpoint of the concentration-response curve. A higher EC50 goes with weaker potency.

Active and inactive are the calls of the source. No cut-off for these calls is given here. Bounds are passed on as bounds.

System in the first data set: not listed separately
As to the kind of experiment: Stability in mouse plasma at 2 uM in presence of NADPH by LC-MS/MS analysis.
Details: not given
With `O=C(Cn1nnc(-c2ccncc2)c1-c1ccccc1)Nc1ccc(-c2ccccc2)cn1`, the half-life at 2 µM is over 4 h.

The target in the next data set is T1, Protein-serine O-palmitoleoyltransferase porcupine (Homo sapiens) (UniProt Q9H237).
T1 sequence (whole entry): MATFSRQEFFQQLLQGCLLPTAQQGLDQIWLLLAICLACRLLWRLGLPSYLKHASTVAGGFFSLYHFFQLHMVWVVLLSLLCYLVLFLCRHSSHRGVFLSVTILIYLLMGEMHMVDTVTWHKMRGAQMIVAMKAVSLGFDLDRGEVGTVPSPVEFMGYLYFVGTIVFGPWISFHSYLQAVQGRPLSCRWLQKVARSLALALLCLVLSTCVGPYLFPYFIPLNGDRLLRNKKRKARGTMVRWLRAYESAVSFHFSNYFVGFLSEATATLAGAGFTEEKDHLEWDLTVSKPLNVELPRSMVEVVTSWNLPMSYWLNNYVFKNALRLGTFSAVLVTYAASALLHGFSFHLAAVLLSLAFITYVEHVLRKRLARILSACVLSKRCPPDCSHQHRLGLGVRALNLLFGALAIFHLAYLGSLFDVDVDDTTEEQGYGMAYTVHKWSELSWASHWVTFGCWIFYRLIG
In words: Inhibition of porcupine-mediated phosphorylation of LRP6 in human HeLa cells at 1 uM after 24 hrs by Western blot analysis. The format is cell-based.
Details: not given
The method, boiled down: (§1)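 HeLa cells, which have high cell-autonomous Wnt signalling, were treated for 24 h with compound, the LGK974 reference or DMSO vehicle. Cell lysates were then analysed by Western blot for phosphorylation of LRP6 and of Dvl2/3, used as biochemical markers of Wnt pathway activity.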
(A western blot detects proteins with antibodies after separation by electrophoresis.)
With `O=C(Cn1nnc(-c2ccncc2)c1-c1ccccc1)Nc1ccc(-c2ccccc2)cn1`, the inhibition result is “Active”.

System in a further data set: not listed separately
As to the kind of experiment: Half life in mouse plasma at 2 uM in presence of NADPH by LC-MS/MS analysis.
Details: not given
The data set is classed as ADME, cell-free.
Take `O=C(Cn1cc(-c2ccncc2)nn1)Nc1ccc(-c2ccccc2)cn1`: the t1/2 was determined as 1.67 h.

In the case of `O=C(CSc1nnc(-c2ccncc2)n1-c1ccccc1)Nc1ccc(-c2cccnc2)cc1`, the t1/2 was under 0.083 h. With `O=C(Cn1nnc(-c2ccncc2)c1-c1ccccc1)Nc1ccc(-c2ccccc2)cn1`, the t1/2 stood at 2.17 h.

System in a further data set: not listed separately
In words: Half life in ICR/CD-1 mouse liver S9 fraction at 2 uM in presence of NADPH by LC-MS/MS analysis. The data set is classed as ADME, subcellular. The note with it: s9, 2 µM.
For the compound `O=C(Cn1cc(-c2ccncc2)nn1)Nc1ccc(-c2ccccc2)cn1`, the t1/2 worked out at 3.33 h. `O=C(CSc1nnc(-c2ccncc2)n1-c1ccccc1)Nc1ccc(-c2cccnc2)cc1`: the t1/2 is 0.25 h.

For a further data set, the target named is T2, Protein-serine O-palmitoleoyltransferase porcupine (Mus musculus, UniProt Q9JJJ7).
T2 sequence (Q9JJJ7 whole entry): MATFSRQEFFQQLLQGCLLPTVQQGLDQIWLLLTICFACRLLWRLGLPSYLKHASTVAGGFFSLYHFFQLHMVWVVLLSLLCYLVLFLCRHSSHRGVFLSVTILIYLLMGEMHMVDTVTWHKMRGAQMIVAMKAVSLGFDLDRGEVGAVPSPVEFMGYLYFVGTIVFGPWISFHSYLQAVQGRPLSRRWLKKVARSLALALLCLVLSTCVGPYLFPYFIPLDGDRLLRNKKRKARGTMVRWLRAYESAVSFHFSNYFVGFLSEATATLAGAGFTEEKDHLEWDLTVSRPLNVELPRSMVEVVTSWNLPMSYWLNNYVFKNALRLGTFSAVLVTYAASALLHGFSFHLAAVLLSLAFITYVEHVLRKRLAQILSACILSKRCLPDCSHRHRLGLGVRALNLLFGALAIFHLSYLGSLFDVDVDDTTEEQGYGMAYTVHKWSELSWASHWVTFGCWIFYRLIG
In words: Inhibition of porcupine-mediated Wnt signaling in mouse L-cells after 24 hrs by springerImage-Topflash reporter assay.
Details: not given
(In general: A reporter such as luciferase makes a cellular process visible.)
In turn, `Cc1cc(-c2nnn(CC(=O)Nc3ccc(-c4ccccc4)cn3)c2-c2ccccc2)ccn1` showed an EC50 of 0.14 nM. Still for that read-out and setting: with `O=C(Cn1nnc(-c2ccccn2)c1-c1ccccc1)Nc1ccc(-c2ccccc2)cn1` the figure was 2500 nM; with `O=C(Cn1nnc(-c2ccncc2)c1-c1ccccc1)Nc1ncc(-c2ccccc2)s1`, 80000 nM.

In turn, `CCOC(=O)c1ccc(-c2c(-c3ccncc3)nnn2CC(=O)Nc2ccc(-c3ccccc3)cn2)cc1` gave an EC50 of 0.7 nM. As to `Cc1cccc(-c2c(-c3ccncc3)nnn2CC(=O)Nc2ccc(-c3ccccc3)cn2)c1`, the EC50 stood at 0.4 nM.

The compound `COc1ccc(-c2nnn(CC(=O)Nc3ccc(-c4ccccc4)cn3)c2-c2ccccc2)cc1` had a concentration for a half-maximal effect (EC50) of 18 nM.

For `O=C(Cn1nnc(-c2ccncc2)c1-c1ccccc1)Nc1ccc(N2CCCCC2)cc1`, the EC50 was 8 nM. Still for that read-out and setting: the value for `O=C(Cn1cc(-c2ccncc2)nn1)Nc1ccc(-c2ccccc2)cn1` was 9 nM. `O=C(Cn1nnc(-c2ccncc2)c1-c1ccccc1)Nc1ccc(-c2ccccn2)cc1` had an EC50 of 1.8 nM. Compound `N#Cc1ccc(-c2c(-c3ccncc3)nnn2CC(=O)Nc2ccc(-c3ccccc3)cn2)cc1` displayed an EC50 of 0.48 nM. The same measure, in the same setting: with `O=C(Cn1nnc(-c2cccnc2)c1-c1ccccc1)Nc1ccc(-c2ccccc2)cn1` the figure was 5 nM; with `O=C(Cn1nnc(-c2ccncc2)c1-c1ccccc1)Nc1ccc(-c2cccnc2)cc1`, 200 nM. Compound `O=C(Cn1cc(-c2ccccc2)nn1)Nc1ccc(-c2ccccc2)cn1` had a concentration for a half-maximal effect (EC50) of over 5000 nM. Same read-out and setting: with `O=C(Cn1nnc(-c2ccncc2)c1-c1ccccc1)Nc1ncc(-c2ccccc2)cn1` the figure was 8 nM; with `O=C(Cn1nnc(-c2ccnc(F)c2)c1-c1ccccc1)Nc1ccc(-c2ccccc2)cn1`, 0.13 nM. Still for that read-out and setting: the value for `COc1ccc(-c2c(-c3ccncc3)nnn2CC(=O)Nc2ccc(-c3ccccc3)cn2)cc1` was 0.18 nM; that for `O=C(Cn1nnc(-c2ccncc2)c1-c1ccccc1)Nc1ccc(-c2ccccc2)nc1` was 0.2 nM; that for `O=C(Cn1nnc(-c2ccncc2)c1-c1ccccc1)Nc1ccc(-c2ccncc2)cc1` was 7 nM. Compound `O=C(Cn1nnc(-c2ccncc2)c1-c1ccccc1)Nc1ccc(-c2cncnc2)cn1` registered an EC50 of 1.8 nM. The same measure, in the same setting: the value for `O=C(Cn1nnc(-c2ccncc2)c1-c1ccccc1)Nc1ccc(-c2ccoc2)cn1` was 0.6 nM.

As to `O=C(Cn1cc(-c2cccnc2)nn1)Nc1ccc(-c2ccccc2)cn1`, the EC50 came out at 100 nM. The same measure, in the same setting: the value for `O=C(Cn1cc(-c2ccccn2)nn1)Nc1ccc(-c2ccccc2)cn1` was over 5000 nM; that for `O=C(Cn1nnc(-c2ccccc2C(F)(F)F)c1-c1ccccc1)Nc1ccc(-c2ccccc2)cn1` was 500 nM. Compound `O=C(Cn1nnc(-c2ccncc2)c1-c1cccc2ccccc12)Nc1ccc(-c2ccccc2)cn1` returned an EC50 of 6.5 nM. Take `O=C(Cn1nnc(-c2ccncc2)c1-c1ccccc1)Nc1ccc(N2CCCCC2)cn1`: the EC50 is over 1000 nM. On the same count and under the same terms, the value for `Cc1ccccc1-c1c(-c2ccncc2)nnn1CC(=O)Nc1ccc(-c2ccccc2)cn1` was 40 nM. Regarding `O=C(Cn1nnc(-c2ccnc(C(F)(F)F)c2)c1-c1ccccc1)Nc1ccc(-c2ccccc2)cn1`, the EC50 came to 0.6 nM. Still for that read-out and setting: with `O=C(Cn1nnc(-c2ccncc2)c1-c1ccc(F)cc1)Nc1ccc(-c2ccccc2)cn1` the figure was 0.2 nM; with `O=C(Cn1nnc(-c2ccncc2)c1-c1ccccc1)Nc1ccc(-c2ccco2)cn1`, 0.4 nM. `O=C(Cn1nnc(-c2ccncc2)c1-c1ccccc1)Nc1ccc(-c2cccnc2)cn1` showed an EC50 of over 1000 nM. On the same count and under the same terms, with `COc1ccccc1-c1c(-c2ccncc2)nnn1CC(=O)Nc1ccc(-c2ccccc2)cn1` the figure was 9 nM; with `O=C(Cn1nnc(-c2ccncc2)c1-c1ccc(C(F)(F)F)cc1)Nc1ccc(-c2ccccc2)cn1`, 0.3 nM; with `O=C(Cn1nnc(-c2ccncc2)c1-c1ccccc1)Nc1ccc(-c2ccsc2)cn1`, 0.65 nM. Still for that read-out and setting: with `CC(C(=O)Nc1ccc(-c2ccccc2)cn1)n1nnc(-c2ccncc2)c1-c1ccccc1` (stereo unspecified) the figure was 3 nM. Consider `O=C(Cn1nnc(-c2ccncc2)c1-c1ccccc1)Nc1ccc(-c2ccccc2)cn1`, for which it took 0.08 nM to reach a half-maximal effect (EC50). Still for that read-out and setting: with `O=C(Cn1nnc(-c2ccccc2)c1-c1ccccc1)Nc1ccc(-c2ccccc2)cn1` the figure was 400 nM; with `O=C(Cn1nnc(-c2ccncc2)c1-c1ccccc1)Nc1cccc(-c2ccccc2)c1`, 270 nM. `CCC(C(=O)Nc1ccc(-c2ccccc2)cn1)n1nnc(-c2ccncc2)c1-c1ccccc1` (stereo unspecified) had an EC50 of 12 nM.

In a further data set the target is T1, Protein-serine O-palmitoleoyltransferase porcupine (Homo sapiens). As to the kind of experiment: Inhibition of porcupine-mediated phosphorylation of dishevelled 2/3 in human HeLa cells at 1 uM after 24 hrs by Western blot analysis. The format is cell-based.
Details: not given
The method, boiled down: as §1
As for `O=C(Cn1nnc(-c2ccncc2)c1-c1ccccc1)Nc1ccc(-c2ccccc2)cn1`, the inhibition entry is “Active”.
